The values that follow come from ChEMBL document CHEMBL5346886 (Eur J Med Chem, 2023).

As usually defined, the EC50 is the concentration at which the effect is half-maximal.

Active and inactive are the calls of the source. The rule behind the calls is not given here.

The nature of series [1]: Drug metabolism in Sprague-Dawley rat assessed as hydrolysis-mediated ibuprofen metabolite formation at 25 mg/kg, po administered as single dose and measured after 24 hrs by LC-MS/MS analysis. It is filed as ADME, organism-based. To be noted: in vivo. In short, it runs like this:
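Male SD rats (n = 3), fasted 12 h, dosed intragastrically; jugular vein blood into EDTA-K2 tubes at 0.25, 0.5, 1, 2, 3, 4, 6, 8 and 24 h; plasma protein-precipitated with acetonitrile, filtered, analytes measured by LC/MS/MS; noncompartmental PK analysis; mean ± SD.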

Series [2] in a line: Drug metabolism in Sprague-Dawley rat assessed as hydrolysis-mediated ibuprofen metabolite formation at 5 mg/kg, iv administered as single dose and measured after 24 hrs by LC-MS/MS analysis. Format: ADME, organism-based. As to conditions: in vivo.
Series [3] relates to Murine hepatitis virus. The experiment in a line: Antiviral activity against murine hepatitis virus-A59 infected in BALB/c mouse assessed as remission of hemorrhage in liver at 200 mg/kg, po administered once daily one hour post infection and measured after 3 days by H&E staining based analysis. As to conditions: time 3.0 day. It is filed as functional, organism-based. In short, it runs like this: (§1)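 In male BALB/c mice (3–4 weeks), MHV-A59 was given intranasally (30 μL, TCID50 = 10−7.125/100 μL). Oral dosing once daily in a Cremophor EL/PBS/DMSO vehicle began at 1 hpi and lasted four days. At 3 dpi, lungs and livers from 4 mice per group were fixed in zinc formalin and paraffin-embedded. Sections of about 4 μm were stained with H&E and examined at 200× and 400×.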

The test system of series [4] is Transmissible gastroenteritis virus. The experiment in a line: Antiviral activity against Transmissible gastroenteritis virus infected in ST cells assessed as reduction in viral copy pre-infected with cells for 1 hrs followed by compound addition and measured after 48 hrs by RT-qPCR analysis. It is filed as functional, organism-based. To be noted: Alphacoronavirus 1, ST. In short, it runs like this: (§2)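 CRFK cells (CCoV, FIPV) or ST cells (TGEV) were grown in DMEM with 10% FBS at 37 °C, 5% CO2. At 80% confluence they were washed in serum-free medium and infected at MOI 0.01 for 1 h at 37 °C. Compounds were then added at 0.1–100 μmol/L, with DMSO as blank. After 48 h, cells and supernatants were analysed by qRT-PCR. Inhibition came from viral copy number, and EC50 from curve fitting.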

Series [5] relates to Murine hepatitis virus. The experiment in a line: Antiviral activity against murine hepatitis virus-A59 infected in BALB/c mouse assessed as reduction in CXCL10 production in lungs at 200 mg/kg, po administered once daily one hour post infection and measured after 3 days by ELISA analysis. To be noted: time 3.0 day. It is filed as functional, organism-based. In short, it runs like this:
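MHV-A59 was inoculated intranasally into male BALB/c mice (30 μL, TCID50 = 10−7.125/100 μL), with oral dosing once daily from 1 hpi for four days. At 3 dpi, 0.1 g lung or liver from 4 mice per group was homogenized in 0.9 mL water at 4 °C and centrifuged. Supernatant IFN-β was read by ELISA; TNF-α, IFN-γ, IL-1β, IL-6 and CXCL10 by multi-analyte kit, with OD 450 nm against standards.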
A general note: In an ELISA, binding on a coated surface is turned into a signal by an enzyme label.

Series [6] concerns Murine hepatitis virus. Description: Antiviral activity against murine hepatitis virus-A59 infected in BALB/c mouse assessed as reduction in mortality at 10 to 200 mg/kg, po administered once daily one hour post infection and measured after 23 days. Format: functional, organism-based. As to conditions: dose 10-200 mg/kg, time 23.0 day. In outline:
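After intranasal MHV-A59 inoculation (30 μL, TCID50 = 10−7.125/100 μL), 3–4-week-old male BALB/c mice received oral drug or vehicle once daily from 1 hpi for four days, 12 per group. The remaining mice were monitored daily for body weight, clinical signs and death until 23 dpi; survival curves were plotted.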

In series [7] the test system is Murine hepatitis virus. The experiment in a line: Antiviral activity against murine hepatitis virus-A59 infected in BALB/c mouse assessed as alleviation of thickened alveolar septa in lungs at 200 mg/kg, po administered once daily one hour post infection and measured after 3 days by H&E staining based analysis. Format: functional, organism-based. To be noted: time 3.0 day. In outline: as §1

For series [8], the system named is Murine hepatitis virus. The experiment in a line: Antiviral activity against murine hepatitis virus-A59 infected in BALB/c mouse assessed as inhibition of viral titer in liver at 10 to 200 mg/kg, po administered once daily one hour post infection and measured after 3 days by qRT-PCR analysis. As to conditions: dose 10-200 mg/kg, time 3.0 day. It is filed as functional, organism-based. In short, it runs like this: (§3)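 SPF male BALB/c mice aged 3–4 weeks were put under isoflurane and inoculated intranasally with 30 μL MHV-A59 (TCID50 = 10−7.125/100 μL) in PBS. Oral dosing once daily in 15% Cremophor EL/82.5% PBS/2.5% DMSO started at 1 hpi and ran for four days; groups had 12 mice. At 3 dpi, 4 mice per group were killed and lung and liver M-gene copies measured by qRT-PCR.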
In general terms: In qPCR the cycle at which signal appears reflects the starting amount.

For series [9], the system named is Murine hepatitis virus. The experiment in a line: Antiviral activity against murine hepatitis virus-A59 infected in BALB/c mouse assessed as survival rate at 10 mg/kg, po administered once daily one hour post infection and measured after 23 days relative to control. Format: functional. To be noted: Murine coronavirus, A59, 552 h, time 23 day. In short, it runs like this: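 Male SPF BALB/c mice (3–4 weeks) were anaesthetised with isoflurane and given 30 μL MHV-A59 intranasally (TCID50 = 10−7.125/100 μL) in PBS. Oral dosing once daily in 15% Cremophor EL/82.5% PBS/2.5% DMSO began at 1 hpi and ran for four days, at 10, 50 or 200 mg/kg. There were 12 mice per group, with 4 culled at 3 dpi. Body weight, clinical signs and death were recorded daily to 23 days.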

The subject of the next series is Canine coronavirus. The experiment in a line: Antiviral activity against Canine coronavirus infected in CRFK cells assessed as reduction in viral copy pre-infected with cells for 1 hrs followed by compound addition and measured after 48 hrs by RT-qPCR analysis. It is filed as functional, organism-based. To be noted: Alphacoronavirus 1, CRFK. In short, it runs like this: as §2

Series [10] deals with Murine hepatitis virus. The experiment in a line: Antiviral activity against murine hepatitis virus-A59 infected in BALB/c mouse model of acute liver injury assessed as reduction in plasma ALT level at 10 to 200 mg/kg, po administered once daily one hour post infection and measured after 3 days. Format: functional, organism-based. As to conditions: dose 10-200 mg/kg, time 3.0 day. In outline: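 Male BALB/c mice were infected intranasally with MHV-A59 (30 μL, TCID50 = 10−7.125/100 μL) and dosed orally once daily from 1 hpi for four days in 15% Cremophor EL/82.5% PBS/2.5% DMSO. At 3 dpi, blood from 4 euthanized mice per group was left to clot at room temperature and centrifuged. Serum ALT and AST were measured on a clinical chemistry analyzer.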

Series [11] deals with Murine hepatitis virus. Description: Antiviral activity against murine hepatitis virus-A59 infected in BALB/c mouse assessed as alleviation of interstitial pneumonia in lungs at 200 mg/kg, po administered once daily one hour post infection and measured after 3 days by H&E staining based analysis. To be noted: time 3.0 day. Format: functional, organism-based. In short, it runs like this:
as §1

For series [12], the system named is Murine hepatitis virus. Description: Antiviral activity against murine hepatitis virus-A59 infected in BALB/c mouse assessed as alleviation of necrotic debris in lungs at 200 mg/kg, po administered once daily one hour post infection and measured after 3 days by H&E staining based analysis. Format: functional, organism-based. To be noted: time 3.0 day. In outline: as §1

Series [13] deals with Murine hepatitis virus. The experiment in a line: Antiviral activity against murine hepatitis virus-A59 infected in po dosed BALB/c mouse assessed as inhibition of viral replication in liver administered once daily one hour post infection and measured after 3 days by qRT-PCR analysis. Format: functional, organism-based. As to conditions: dose 10-200 mg/kg, time 3.0 day. In outline: as §3

Series [14] has as its system Murine hepatitis virus. The experiment in a line: Antiviral activity against murine hepatitis virus-A59 infected in po dosed BALB/c mouse assessed as inhibition of viral replication in lungs administered once daily one hour post infection and measured after 3 days by qRT-PCR analysis. Format: functional, organism-based. To be noted: dose 10-200 mg/kg, time 3.0 day. In short, it runs like this: as §3

Series [15] relates to Murine hepatitis virus. Description: Antiviral activity against murine hepatitis virus-A59 infected in BALB/c mouse assessed as inhibition of viral titer in lungs at 200 mg/kg, po administered once daily one hour post infection and measured after 3 days by qRT-PCR analysis. It is filed as functional, organism-based. To be noted: time 3.0 day. In short, it runs like this: as §3

A short description of series [16]: Stability in human plasma assessed as half-life. It is filed as ADME, cell-free.

Take `CC(C)Cc1ccc(C(C)C(=O)OC[C@H]2O[C@@](C#N)(c3ccc4c(N)ncnn34)[C@H](O)[C@@H]2O)cc1` (some centres not stated): the Drug metabolism entry in series [1] and in series [2] was “Metabolite_Detected” each time. Moreover, the result in the series on Murine hepatitis virus [3], in the series on Murine hepatitis virus [5], with Murine hepatitis virus [6], with Murine hepatitis virus [7], in the series with Murine hepatitis virus [8] and with Murine hepatitis virus [10] was Active. Further, the result in the series with Murine hepatitis virus [11], in the series with Murine hepatitis virus [12] and in the series with Murine hepatitis virus [15] was Active. Moreover, the EC50 was 3780 nM in [4] and 1410 nM in the series with Canine coronavirus. Also, the survival at 10 mg/kg with Murine hepatitis virus [9] is 100%. In addition, the Activity entry in the series on Murine hepatitis virus [13] and in the series with Murine hepatitis virus [14] was “Dose-Dependent Effect” throughout. The t1/2 in series [16] worked out at 4.4173 h.
